PubChem BioAssay AID493195 (Broad Institute, 2011)
Calls of active or inactive are those of the source.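 The calls were made as follows: active = fitted dose curve reaching 40% activation within the tested dose range; inconclusive = no clear call, values can overlap the other calls; inactive = the rest, or activity opposite the expected rise.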

Columns and labels:
[1] = tested on: U2OS HRE-luciferase reporter, luminescence, HIF activation; assay: HRE-luciferase reporter activators in U2OS cells, dose response, cell-based, luminescence, U2OS HRE-luc, dry powder, set 6 (AID 493195)
In short: (§1)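 Technique – Steady-Glo luciferase luminescence · Test system – human U2OS osteosarcoma cells stably carrying 3×HRE-luciferase reporter · Quantity – 6,000 cells per well · Doses – 8 concentrations, 3-fold steps, 7.5 mM stock · Timing – 24 h compound exposure at 37 °C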

[2] = as above; details: U2OS HRE-luciferase reporter, luminescence, HIF activation; at 38 µM (top of the series)
In short: as §1

Structure (SMILES)	AC40 [1]	activation [2]
c1ccc(-c2nnc(-c3ccccn3)nc2NCC2CCOCC2)cc1	18.3 µM	–
CC(C)(C)CCNC(=O)c1cc(-c2ccccc2)on1	–	9.01% (inactive)
O=C(NC1CCc2ccccc2C1)c1cc(-c2ccccc2)on1 (stereo not drawn)	–	1.01% (inactive)
O=C(NCc1ccccc1)c1cc(-c2ccccc2)on1	–	1.19% (inactive)
O=C(Nc1nnc(-c2ccccc2)s1)c1cc(-c2ccccc2)on1	–	-0.274% (inactive)
c1ccc(-c2nnc(-c3ccccn3)nc2N2CCC(N3CCOCC3)CC2)cc1	8.15 µM	–
c1ccc(-c2nnc(-c3ccccn3)nc2NCCCN2CCOCC2)cc1	10.7 µM	–
O=C(c1cc(-c2ccccc2)on1)N1CCC(N2CCCC2)CC1	–	-0.666% (inactive)
Cc1cccc(Nc2nc(-c3ccccn3)nnc2-c2ccccc2)n1	11.2 µM	–
c1ccc(CCNc2nc(-c3ccccn3)nnc2-c2ccccc2)cc1	2.14 µM	–
c1ccc(CNc2nc(-c3ccccn3)nnc2-c2ccccc2)cc1	5.43 µM	–
Cc1cccc(CNC(=O)c2cc(-c3ccccc3)on2)c1	–	-0.241% (inactive)
OCCCNc1nc(-c2ccccn2)nnc1-c1ccccc1	16.7 µM	–
O=C(Nc1cn2ccccc2n1)c1cc(-c2ccccc2)on1	–	0.943% (inactive)
c1ccc(-c2nnc(Nc3nc(-c4ccccn4)nnc3-c3ccccc3)s2)cc1	4.75 µM	–
Oc1ccc(CN2CCC(Cc3ccccc3)CC2)c2cccnc12	26.5 µM	–
c1ccc(-c2nnc(-c3ccccn3)nc2N2CCC(C3CCCCC3)C2)cc1 (stereo not drawn)	1.78 µM	–
CN1CCN(c2nc(-c3ccccn3)nnc2-c2ccccc2)CC1	15.8 µM	–
C[C@@H](Nc1nc(-c2ccccn2)nnc1-c1ccccc1)C1CCCCC1	4.3 µM	–
O=C(Nc1ncc(-c2ccccc2)o1)c1cc(-c2ccccc2)on1	–	-0.076% (inactive)
Cc1ccc(NC(=O)c2cc(-c3ccccc3)on2)cn1	–	-0.191% (inactive)
O=C(NC1Cc2ccccc2C1)c1cc(-c2ccccc2)on1	–	0.84% (inactive)

Structure (SMILES)	AC40 [1]	activation [2]
O=C(NCCCn1ccnc1)c1cc(-c2ccccc2)on1	26.5 µM	–
Cc1ccc(CNC(=O)c2cc(-c3ccccc3)on2)cc1	–	-0.243% (inactive)
CC(C)(C)c1ccc(CNc2nc(-c3ccccn3)nnc2-c2ccccc2)cc1	1.13 µM	–
Cc1ccccc1CNC(=O)c1cc(-c2ccccc2)on1	–	-0.171% (inactive)
CN(C)c1nc(-c2ccccn2)nnc1-c1ccccc1	10.5 µM	–
Cc1ccc(Nc2nc(-c3ccccn3)nnc2-c2ccccc2)cn1	9.36 µM	–
Oc1ccc(CNC2CCc3ccccc32)c2cccnc12 (stereo not drawn)	–	15.9% (inactive)
c1ccc(-c2nnc(-c3ccccn3)nc2NCCN2CCOCC2)cc1	11.6 µM	–
O=C(Nc1ccc2ccccc2n1)c1cc(-c2ccccc2)on1	–	-0.178% (inactive)
O=C(c1cc(-c2ccccc2)on1)N1CCC(CO)CC1	–	0.347% (inactive)
O=C(Nc1cnc2ccccc2c1)c1cc(-c2ccccc2)on1	–	0.224% (inactive)
O=C(NCCN1CCOCC1)c1cc(-c2ccccc2)on1	–	20.9% (inactive)
c1ccc(-c2nnc(-c3ccccn3)nc2N2CCN(c3ccncc3)CC2)cc1	7.78 µM	–
CC(C)(C)OC(=O)N1CCN(Cc2ccc(O)c3ncccc23)CC1	–	9.74% (inactive)
C[C@H](Nc1nc(-c2ccccn2)nnc1-c1ccccc1)C1CCCCC1	2.23 µM	–
OCC1CCN(Cc2ccc(O)c3ncccc23)CC1	–	44.4% (inactive)
O=C(c1cc(-c2ccccc2)on1)N1CCN(c2ccncc2)CC1	–	-0.05% (inactive)
c1ccc(-c2nnc(-c3ccccn3)nc2N2CCC(c3ccccc3)C2)cc1 (stereo not drawn)	1.54 µM	–
O=C(NCC1CC1)c1cc(-c2ccccc2)on1	–	19.6% (inactive)
c1ccc(-c2csc(Nc3nc(-c4ccccn4)nnc3-c3ccccc3)n2)cc1	24.6 µM	–
Cn1c(-c2ccccc2)cnc1NC(=O)c1cc(-c2ccccc2)on1	–	-0.441% (inactive)
